What was measured:
TRIM33 PHD-Bromo = molecular target: T1, TRIM33 PHD-Bromo (Homo sapiens, UniProt Q9UPN9); assay: ITC binding of H3; conditions: versus H3(1-28) (KD=0.46 μM)
T1 sequence (Q9UPN9 882-1087 limits assumed): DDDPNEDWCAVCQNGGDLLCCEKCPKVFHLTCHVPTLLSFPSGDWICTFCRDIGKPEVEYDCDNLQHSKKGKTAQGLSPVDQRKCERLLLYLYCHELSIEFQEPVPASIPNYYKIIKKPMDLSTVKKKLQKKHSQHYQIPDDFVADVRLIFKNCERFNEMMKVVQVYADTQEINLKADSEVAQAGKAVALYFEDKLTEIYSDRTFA

[1] = system: TRIM33-Smad2/3 complex in mESCs; assay: Smad2/3 co-immunoprecipitation, TRIM33-Smad2/3 complex formation; assay type: cell-based, mouse
[2] = system: activin responsive genes in EBs; assay: Genome-wide transcriptomic analysis; assay type: cell-based, mouse; conditions: >3 fold change
[3] = system: HP1γ at Gsc and Mixl1 promoters; assay: ChIP of HP1γ at Gsc and Mixl1 promoters; assay type: cell-based, mouse; conditions: wild type and Trim33-null EBs day 2.5, activin 2 h
In short: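 Mouse E14Tg2a.IV ESCs (feeder-free, LIF) and Trim33-null ESCs (C57Bl/6J, on MEFs) formed EBs for 2.5 days, then got activin or SB for 2 h. HP1γ or no-antibody ChIP used a kit. Absolute qPCR covered Gsc −2.3 kb and Mixl1 −0.2/−0.5 kb, as % input. Mean ± S.D. of quadruplicates.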

[4] = system: TRIM33 at Gsc and Mixl1 promoters; assay: ChIP of TRIM33 at Gsc / Mixl1 promoters; assay type: cell-based, mouse
In short: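 EBs (day 2.5) came from wild-type, Trim33-depleted, Smad2/3-depleted or Smad4-null mESCs. They were given activin A (50 ng/ml) or SB431542 (10 μM) for 2 h. Formaldehyde crosslinking (1%, 37 °C, 10 min) was quenched with glycine. Anti-TRIM33 ChIP used a kit, with absolute qPCR of Gsc/Mixl1 promoter regions reported as % input. Mean ± S.D. of quadruplicates, at least three experiments.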

[5] = system: Gsc, Mixl1, Smad7, Skil, SerpinE1, Lefty1 expression in mESCs; assay: qRT-PCR of activin/nodal target genes in mESCs / embryoid bodies; assay type: cell-based, mouse
In short: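 E14Tg2a.IV mESCs were kept feeder-free with LIF; Trim33-null lines were kept on MEFs. Variants were Trim33 knockdown by lentiviral shRNA, Smad2/3-depleted, Smad4-null, or reconstituted with TRIM33 constructs. Embryoid bodies formed for 2.5 days, then received activin A (50 ng/ml) or SB431542 (10 μM) for 2 h. Total RNA went to qRT-PCR. Mean ± S.D. of quadruplicates, three independent experiments.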

[6] = system: Smad4-Smad2/3 complex in mESCs; assay: Smad2/3 co-immunoprecipitation, Smad4-Smad2/3 complex formation; assay type: cell-based, mouse
[7] = system: Smad4 at Gsc and Mixl1 promoters; assay: ChIP of Smad4 at Gsc / Mixl1 promoters; assay type: cell-based, mouse; conditions: EBs day 2.5, activin 2 h
In short: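 Wild-type, shRNA Trim33-depleted or TRIM33-reconstituted mESCs formed EBs for 2.5 days, then 2 h with activin A (50 ng/ml) or SB431542 (10 μM). Cells were crosslinked in 1% formaldehyde at 37 °C for 10 min and quenched in 0.125 M glycine. Anti-Smad4 ChIP was read by absolute qPCR of Gsc (−0.4 kb) and Mixl1 (−0.5/−0.2 kb) as % input. Mean ± S.D. of quadruplicates, three experiments.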

[8] = system: histone H3 modified residues at Gsc and Mixl1 promoters; assay: ChIP of histone H3 marks at Gsc and Mixl1 promoters; assay type: cell-based, mouse; conditions: activin
In short: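 Histone-mark ChIP used day-2.5 mESC embryoid bodies treated with activin A (50 ng/ml) or SB431542 (10 μM). Cells were fixed with 1% formaldehyde (37 °C, 10 min) and quenched with glycine. Antibodies recognised modified H3 residues; protein A/G beads alone served as negative controls. Mono-nucleosome templates came from micrococcal nuclease digestion. Absolute qRT-PCR, percent of input. Mean ± S.D. of quadruplicates, ≥3 experiments.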

[9] = system: RNA Pol II at Gsc and Mixl1 promoters; assay: ChIP of RNA Pol II at Gsc and Mixl1 promoters; assay type: cell-based, mouse; conditions: Gsc -0.1 kb, Mixl1 -0.2 kb, EBs day 2.5, activin 2 h
In short: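 Mouse ESC embryoid bodies at day 2.5 (wild type or Trim33-null) received activin or SB431542 for 2 h. ChIP used anti-RNA Pol II. qRT-PCR read Gsc −0.1 kb and Mixl1 −0.2 kb as percent of input. Mean ± S.D. of quadruplicates, two independent experiments.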

[10] = system: MDA-MB-231 breast carcinoma cells; conditions: and our unpublished work, ref Gomis et al., 2006; cited from earlier work
HaCaT cells = assay: Luciferase reporter, SERPINE1; assay type: cell-based, human; conditions: SERPINE1 (PAI1) element
[11] = system: MDA-MB-231 breast carcinoma cells; assay: TGF-β gene responses in MDA-MB-231; assay type: cell-based, human; conditions: qRT-PCR, MDA-MB-231, TRIM33 depletion
HaCaT keratinocytes [12] = assay: TGF-β gene responses in HaCaT; assay type: cell-based, human; conditions: qRT-PCR
MDA-MB-231 cells = assay: Luciferase reporter, repeats of Smad binding element; assay type: cell-based, human; conditions: SBE repeats
HaCaT keratinocytes [13] = conditions: and our unpublished work, ref Gomis et al., 2006; cited from earlier work

H3(1-28) acetylation of K18: H3(1-28) with acetylation of K18
enhancement of binding relative to H3(1-28) (TRIM33 PHD-Bromo): 2.3 fold

activin: recombinant activin A (R&D Systems), ligand sharing receptors with nodal
formation of TRIM33-Smad2/3 complex, Smad4 requirement ([1]; Smad4-null mESCs): did not require Smad4
t1/2 of TRIM33-Smad2/3 complex formation ([1]; mESCs, activin A 50 ng/ml): ~30 min
total activin gene responses ([2]; p<0.05): 407 responses
activin gene responses requiring both Smad4 and TRIM33 ([2]; p<0.05, of 407 responses): 333 responses
HP1γ binding to TRIM33 target regions [3]: inhibited by activin addition in a TRIM33-dependent manner
TRIM33 ChIP binding, Mixl1 ([4]; EBs day 2.5, activin 2 h): Activin-dependent binding of TRIM33 occurred near the Mixl1 ARE
activin-dependent TRIM33 binding on Smad2/3 depletion, Mixl1 ([4]; depletion of Smad2/3): inhibited the activin-dependent binding of TRIM33
activin-induced TRIM33 binding, effect of Smad4 ([4]; wild-type versus Smad4-null ESCs): enhanced the activin-induced binding of TRIM33 to its sites
responsiveness to activin ([5]; Cripto/cryptic-depleted cells): remained responsive to activin
induction of Gsc, Mixl1, Smad7 ([5]; RNAi-mediated depletion of TRIM33, EB 2.5 days, activin 2 h): strongly blunted the induction of Gsc and Mixl1 but not that of Smad7
Gsc, Mixl1 and Smad7 responses to added activin ([5]; Smad4-null or Smad2/3-depleted mESCs, EB 2.5 days, 2 h): lacked Gsc, Mixl1 and Smad7 responses
Gsc and Mixl1 responses ([5]; TRIM33-depleted cells reconstituted with shRNA-insensitive TRIM33 vector): restored the Gsc and Mixl1 responses
expression of Smad7, Skil and SerpinE1 ([5]; Trim33-null ESC lines, activin): stimulated the expression of the common Smad2/3 target genes
Lefty1 induction by activin ([5]; Trim33-null mESCs, Smad4-null mESCs depleted of TRIM33): blunted
expression of Gsc and Mixl1 ([5]; two independent Trim33-null ESC lines, activin): failed to stimulate the expression of Gsc and Mixl1
formation of Smad4-Smad2/3 complex on TRIM33 depletion ([6]; TRIM33 shRNA or knock-out mESCs): did not inhibit the formation of the Smad4-Smad2/3 complex
t1/2 of Smad4-Smad2/3 complex formation ([6]; mESCs, activin A 50 ng/ml): ~30 min
Smad4 ChIP binding, Gsc [7]: Activin-dependent binding of Smad4 occurred only at the ARE
level of H3K18ac ([8]; TRIM33 binding regions and throughout Gsc and Mixl1 promoters): rapid, marked increase in the level of H3K18ac
levels of H3K14ac and H3K23ac [8]: increased by activin
level of H3K9me3 ([8]; throughout these regions of Gsc and Mixl1 promoters): did not affect the level of H3K9me3
level of Pol II binding to initiator region [9]: increase in the level of Pol II binding

NC(=O)c1ccc(-c2nc(-c3ccc4c(c3)OCO4)c(-c3ccccn3)[nH]2)cc1 [SB431542, reference compound]
sensitivity of endogenous nodal-like factor responses to SB431542 ([5]; mESC EBs, SB431542 10 μM): SB431542-sensitive

TGF-β
most TGF-β responses on RNAi depletion of Smad2/3 and Smad4 or TRIM33 [10]: inhibited by RNAi-mediated depletion of Smad2/3 and Smad4, but not by depletion of TRIM33
reporter response on TRIM33 depletion (HaCaT cells): increased the activity of these constructs
TGF-β response of SMAD7, SKIL and SERPINE1 on TRIM33 depletion [11]: did not significantly alter the TGF-β response
TGF-β response of SMAD7, SKIL and SERPINE1 on TRIM33 depletion (HaCaT keratinocytes [12]): did not significantly alter the TGF-β response
reporter response on TRIM33 depletion (MDA-MB-231 cells): increased the activity of these constructs
most TGF-β responses on RNAi depletion of Smad2/3 and Smad4 or TRIM33 (HaCaT keratinocytes [13]): inhibited by RNAi-mediated depletion of Smad2/3 and Smad4, but not by depletion of TRIM33
